The list shows a part of the results. Calls of active or inactive are those of the source.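 The calls were made as follows: active = mean activation of the triplicate above a set limit carried over from the primary screen, none filed active; inactive = the rest.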
molecular target: Oxysterols receptor LXR-beta (Homo sapiens) (UniProt P55055); assay: LXR agonists, Gal4 luciferase reporter, confirmation, counter-screen for hgDAF-12 agonist project, cell-based, luminescence, HEK293, H. glycines campaign (AID 743051); details: 24 h, at 6.8 µM, stronger effect = higher value
In short: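 System: Gal4-LXR luciferase reporter HEK293 cells / Compound: single nominal test compound dose of 6.8 µM / Times: 24 h exposure, 37 °C / Technique: One-Glo luminescence after 15 min / Read-out basis: % activation versus DMSO and positive controls / Benchmarks: DMSO low control, 0.68% final / Replication: n 3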

Sequence of Oxysterols receptor LXR-beta (Homo sapiens) (P55055 whole entry, looked up, the tested form may be a part): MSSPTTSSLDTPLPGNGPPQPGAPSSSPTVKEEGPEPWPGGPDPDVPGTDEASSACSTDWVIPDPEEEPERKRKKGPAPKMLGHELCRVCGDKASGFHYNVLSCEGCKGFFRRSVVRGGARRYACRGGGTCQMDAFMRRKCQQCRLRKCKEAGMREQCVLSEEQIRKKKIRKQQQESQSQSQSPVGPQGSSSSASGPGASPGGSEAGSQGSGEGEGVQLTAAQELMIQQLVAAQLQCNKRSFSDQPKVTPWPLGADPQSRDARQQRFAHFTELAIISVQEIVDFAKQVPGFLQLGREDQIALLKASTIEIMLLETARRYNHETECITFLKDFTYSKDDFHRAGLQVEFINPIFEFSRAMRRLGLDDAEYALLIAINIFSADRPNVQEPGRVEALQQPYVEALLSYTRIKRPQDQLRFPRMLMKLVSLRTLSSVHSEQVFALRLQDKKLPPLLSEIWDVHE

Structure (SMILES)	activation
CN(C)S(=O)(=O)c1ccc2oc(SCC(=O)Nc3ccccc3F)nc2c1	0.66% (inactive)
COC(=O)c1sc(NC(=O)c2ccc(OC)cc2OC)nc1C	1.05% (inactive)
COc1ccc(-c2cn3cccnc3n2)cc1	0.23% (inactive)
CC(/C=N/NC(=O)c1cc(-c2ccc3ccccc3c2)n[nH]1)=C\c1ccco1	0.14% (inactive)
O=C(Nc1cccc(O)c1)c1ccc(C(=O)c2ccccc2)o1	0.51% (inactive)
Cc1ccccc1Nc1nc(-c2cccnc2)cs1	0.7% (inactive)
Cc1cc(O)c(NC(=O)c2ccc(C)c([N+](=O)[O-])c2)cc1C	0.55% (inactive)
O=C(NNC(=O)c1ccc(Cl)cc1Cl)c1cccs1	0.37% (inactive)
O=C(Nc1ccc(Cl)c(Cl)c1)c1ccccc1NC(=O)C1CC=CCC1C(=O)O (stereo not given)	0.27% (inactive)
C/C(=N\NC(=O)OC(C)(C)C)c1ccc[nH]1	0.45% (inactive)
COC(=O)N/N=C/c1cn(CCCOc2ccc(C)cc2)c2ccccc12	0.17% (inactive)
O=C(Nn1c(SCc2ccc([N+](=O)[O-])cc2)nc2ccccc2c1=O)c1ccc(F)cc1	0.57% (inactive)
Clc1ccc2nc(CSc3ccccc3)cn2c1	0.71% (inactive)
O=C(NCCOc1ccccc1)c1ccccc1F	0.64% (inactive)
COc1ccc(NC(=O)c2ccc(OC)cc2)cc1	0.75% (inactive)
Cc1cnc(NC(=O)c2ccccn2)s1	0.63% (inactive)
CC(C)C(=O)Nc1cccc(C(=O)Nc2ccc3c(c2)OCO3)c1	0.72% (inactive)
O=C(NCCc1ccc(F)cc1)c1ccc2nccnc2c1	0.74% (inactive)
O=C(NN=Cc1ccc2c(c1)CCC2)c1ccccc1O	0.3% (inactive)
COc1ccc(NC(=S)N2N=CCC2c2ccccc2)cc1 (stereo not given)	0.76% (inactive)

Structure (SMILES)	activation
O=C(NC(=S)NC1CCCCC1)c1ccc(Cl)cc1	0.45% (inactive)
S=C(c1ccc(-c2ccccc2)o1)N1CCCCC1	0.73% (inactive)
COc1ccc(-c2cn3ccsc3n2)cc1	0.84% (inactive)
Cc1ccn(-c2cccc(-n3ccc(C)n3)n2)n1	0.61% (inactive)
O=C(Nc1ncccc1O)c1ccc(S(=O)(=O)N2CCCC2)cc1	0.03% (inactive)
CC1CCCN(c2ccc(C(=O)NCCc3ccccc3)cn2)C1 (stereo not given)	0.64% (inactive)
Cc1ccc(NC(=O)c2sccc2C)cc1[N+](=O)[O-]	0.43% (inactive)
COc1ccc(Nc2ccc3ccccc3c2)cc1	0.53% (inactive)
CC(=O)Nc1ccc(-c2nc3ccccc3o2)cc1	0.95% (inactive)
CC1C/C(=N/NC(=O)c2cccs2)CC(C)(C)C1 (stereo not given)	0.21% (inactive)
O=C(NC1CCCC1)c1cc(-c2ccccc2)on1	0.75% (inactive)
COc1ccc(C(=O)O/N=C(\N)c2ccccn2)cc1[N+](=O)[O-]	0.59% (inactive)
Cc1ccsc1C(=O)N/N=C/c1ccc([N+](=O)[O-])cc1	0.59% (inactive)
c1ccc(CN=C2Nc3ccccc3CS2)nc1	0.55% (inactive)
CC(C)(C)c1ccc(/C=C/C(=O)Nc2ncccn2)cc1	0.79% (inactive)
O=C(Nc1ccccc1)c1ccc2c(c1)OCCCO2	1.02% (inactive)
O=C(NCCCN1CCOCC1)c1cc(-c2ccccc2F)no1	0.17% (inactive)
Cc1ccc(C(=O)NNc2ncnc3ccccc23)cc1	0.43% (inactive)
CCCNC(=O)c1c(Cl)cnn1-c1ccc(C)cc1	0.55% (inactive)
O=C(Nc1ccc(C2CC2(Cl)Cl)cc1)c1cccc([N+](=O)[O-])c1 (stereo not given)	0.56% (inactive)
